Reference: the EternaBench riboswitch data

Tested on: MS2 coat protein
Test: apparent Kd, MS2 coat protein; higher = weaker binding; RNA-MaP array; FMN 200 µM where present
Summary of the method: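 Green signal from SNAP-549-labelled MS2 coat protein was normalised to red-channel RNA signal and to the median Fmax of control clusters. The protein was titrated from 0.7 or 1.5 nM, doubling to 3 µM, without and then with constant ligand, over designs transcribed by stalled E. coli RNA polymerase on Illumina sequencing-chip clusters, in 100 mM Tris-HCl pH 7.5, 80 mM KCl, 4 mM MgCl2, BSA, DTT, yeast tRNA and Tween-20. The apparent Kd is the median of filtered per-cluster binding-curve fits.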

[1] = designed as: OFF switch for flavin mononucleotide, no ligand
[2] = ligand present: flavin mononucleotide, designed as: OFF switch for flavin mononucleotide
[3] = designed as: ON switch for flavin mononucleotide, no ligand
[4] = ligand present: flavin mononucleotide, designed as: ON switch for flavin mononucleotide

Sequence | apparent Kd [1] [nM] | apparent Kd [2] [nM] | apparent Kd [3] [nM] | apparent Kd [4] [nM]
CGCUCAAGAGAGAAGGAUAGAAUCAGAAGGCGUAACAUGAGGAUCACCCAUGUAAAGUAGUGUAACGAGGAUAUGAAAUGAGCG | 11.8 | 13.1 | – | –
AUUACAAUUGUAUACAUGAGGAUCACCCAUGUCAAAAGUCAUGAGGAUAUGGUAUUGUAGUUAUUCCAGAAGGCAUAAAGCUAA | – | – | 29.2 | 16.4
AAUAAACUCACAGGAUAUAGCCGAGGUCGCGUGAACUUACAGGCGACGAGGCUAGAAGGGUGACCACAUGAGGAUCACCCAUGU | – | – | 985 | 106
GCGCUACAUGAGGAUCACCCAUGUGCGAACGCACGAGGAUAUGCAUGGGCUAAUGCUGGUGCAGAAGGCGUGGCGC | – | – | 31.8 | 22.6
AACAAUCUAUCUGAGGAUAUCAUGAAAAAAACAUGAGGAUCACCCAUGUGCAGGAAAACUGCAUAUGAGAAGGCAGAUAGAUUGG | – | – | 618 | 31.6
AGAGACCUCACAGGAUAUGCUGGACUUUGUCCAGCAGAAGGGUGAAAACAUGAGGAUCACCCAUGUAUGGUCUCCAAAUUUAAU | – | – | 167 | 12.8
AUCAGCUUGACAGGAUAUGCAUGUCAGCGAAAGCUGACAAUCUUAAUAACAUGAGGAUCACCCAUGUAGAAGGGUCGAGCUGAU | 17.1 | 20.3 | – | –
GGUCAUCAAGUCAGGAUAUCGUCUGGUCGAUCAGGCGAGAAGGGACAUGAGGAUCACCCAUGUCGACUCAUCAG | 28.7 | 127 | – | –
UUUAGUUGCGGGCAGGAUAUGUGUUAAAAUACAUGAGGAUCACCCAUGUGCGGGUAUAACACCCGACAGAAGGGCCAAUCGCGAC | – | – | 73.6 | 24.4
CUGUUAUAGGUCCAGAAUUACAACAUGAGGAUCACCCAUGUGCAGGAUAUCGGGUUAAUUUUCGACGAGAAGGGCAUAGUCACG | 33.5 | 64.1 | – | –
UUGGACGUCGUAGGAUAUGUAGGAUAUUCCGACAUGAGGAUCACCCAUGUUGACAUGGAAGAAGGACAGAAGGACGAUGUCCAU | – | – | 4.14 | 3.48
UCAAGUAUGUAGGAUAUCGAUGUCGAAAGACAUCGAGAAGGACGUACAUGAGGAUCACCCAUGUAACUUGCAUG | 296 | 270 | – | –
GAGUGUGAAUAAGGAUAUAUGAGAGAGUGAGUAAUAGAAGGUAUACAAACAUGAGACAUGAGGAUCACCCAUGUAUCACCCAUG | – | – | 20.8 | 16.1
GGUUGGCGAGGAUAUACAUGAGGAUCACCCAUGUGGUCCUGUGGCUGAAAAAACCUUUGUAGAAGGCGCGGGUC | 197 | 262 | – | –
GUGUACAGAGGAUAUAUAUGGGCAUGGAAACAUGCAUCUUCACAUGAGGAUCACCCAUGUAGAAGGCUGUACAC | 143 | 84.6 | – | –
GGGUACAUCGGAGGAUAUCAUGUAAAUACAUGAGGAUCACCCAUGUCGAUGGAGACAUCGGAGAUUGAGAAGGCUGAUGUACCG | – | – | 188 | 9.18
CUCAUGUGAGGAUAUAGUGCGUCUUCUAUUAUUAUUGAGUACUAGAAGGCACAUGAGGAUCACCCAUGUAGCAC | 53.4 | 54.3 | – | –
GAAUGGGAGUAGAAGGUACGUUAUUAGUUAAGGUAAGGAUAUACUAUAAUACAGACGACAUAUAAACAUGAGGAUCACCCAUGU | – | – | 10.3 | 6.55
GGUACCAUCACAGGAUAUGCUUUCCAUUGGGAAGCAGAAGGGUGUAACAUGAGGAUCACCCAUGUGGUGCCAGGGCGUGAGCCU | – | – | 217 | 15.2
GGUCGUCACAUUAACAUGAGGAUCACCCAUGUAUAAAGACAUGAGGAUAUGCAUCCUAAUUGGAUGCAGAAGGCAUGGACGACC | – | – | 9.7 | 6.13
UUGGACGUCGUAGGAUUUGUAGGAUAUUCCUACAUGAGGAUCACCCAUGUUGACAUGGAAGAAGGACAGAAGGACGAUGUCCAU | – | – | 87.3 | 5.51
UACAUGAGGAUCACCCAUGUUUUGUCGUGUAUGGUAUUUAUCUAGGAUAUCAAUCUAUGUAUUUAUGAGAAGGAGAAUAUUAAU | 41.8 | 37.3 | – | –
UUAAUUCUGAUUCUUGAAAUACAUGAGGAUCACCCAUGUUCACAGGAUAUUGAUUAUGGUAGUAACAAGAAGGGUGUAUCAUAU | 66 | 113 | – | –
ACUUGUAAGCAGAAGGCAGUCAUUAUAUUCAUCAUGUAGACAUGAGGAUCACCCAUGUAUAGUACUGAGGAUAUGCAUCGAUAG | 6.75 | 10.3 | – | –

Sequence | apparent Kd [1] [nM] | apparent Kd [2] [nM] | apparent Kd [3] [nM] | apparent Kd [4] [nM]
CUCCUACAUGAGGAUCACCCAUGUCAGGAUAUCUCAGUGGUACCUAAAUUUACCACCCAGAGAAGGGACGUGCA | 13.3 | 17.7 | – | –
CCCAUCGCAUGAGGAUAUGGUCAGCUUUGCUGACCAGAAGGCAUGUCAAUAGACAUGAGGAUCACCCAUGUAGUUAAGAUGGGA | – | – | 675 | 49.2
GAGUGGAUGAGACCGCGGGCGACAUGAGGAUCACCCAUGUUGCAGGAUAUCAGUGCGUCGGCGCCUGAGAAGGGCGACAAUCAU | 6.56 | 7.11 | – | –
GAUUAACAUGAGGAUCACCCAUGUGAGGAUAUGGAAUGGCUCAUUGUUUGAUUUCCGUCUAGAAGGCACAUCUU | 174 | 160 | – | –
AUAUAUAUAGGAUAUACAUGAGGAUCACCCAUGUGCUUCAGCUAGGAGACUAGCAUUGGUAGAAGGAUAUAUAU | 16.1 | 26.1 | – | –
CGUGCUAUGUAGAAGGCAGAUCUGAUUCAGAUCUGAGGAUAUACAUGAGGAUCACCCAUGUUAUGCACCAGCACGAGAGUGCAU | 9.83 | 40.2 | – | –
CAGUAUAACGAAGGAUAUGGAUACAUGAGGAUCACCCAUGUAUUUUUUGUGAUUUUAAAAUUGAUCCAGAAGGUCGUAUAACUG | 31.1 | 29.2 | – | –
GCAGCGUAUGUAGGAUAUCGGUCAGUUUCUGAUCGAGAAGGACAUGAGGAUCACCCAUGUAUAUUCUAGCGUGAGCUAGGCUGC | 18.2 | 25.5 | – | –
GUGUAGAUAGGAUAUGCUUUGAGCCUACGAAAGUACGCUCGACAUGAGGAUCACCCAUGUAGAAGGGUUUACAC | 119 | 58.9 | – | –
UAGAAGUCAGGAUAUCCUGCUCGUCACUUGCGUGAUGAGUAGGAGAAGGGACAUGAGGAUCACCCAUGUAAAGC | 61.1 | 49.5 | – | –
GUUGUGUAUGUAGGAUAUGCGAAGCAAAGCUUCGCAGAAGGACAUGAGGAUCACCCAUGUAUUGCAGCCUGCAAACAGGCUGCU | 40.2 | 170 | – | –
GGAUCCAACACAGGAUAUGCUGGACUUUGUCCAGCAGAAGGGUGACAUGAGGAUCACCCAUGUAAUAGGAUCCAUAUAUUUAAU | – | – | 624 | 198
CUUCGACAUGAGGAUCACCCAUGUCAGGAUAUUGUUUAUCUGGUUUUUUACAGAUAUACAAGAAGGGAUGUGUU | 27.5 | 24.6 | – | –
UGUUGUAUUACAGGAUAUCUAUUGGUUUUAUUUAGAGAAGGGUAUUCACAUGAGGAUCACCCAUGUAUAUACGAGGAAGUUGUG | – | – | 60.5 | 66.9
CGAAAAUUUCAGAAGGACCGAUUCCACAUGAGGAUCACCCAUGUCGAUGGUAGGAUAUGGAGUUGUGGACAGGGCGGAUGUUCC | – | – | 46.3 | 8.39
UGUAUGUAGGAGAAGGAGGACUUCAUGAGGAUCACCCAUGUGUUAGGACUUAGGAUAUUUGACGACAUGAGGAUCACCCAUGUG | – | – | 58.3 | 49.6
UUAAAUCAUGUAGGAUAUGCAUGGCGAAGCUACGCAGAAGGACAUGAGGAUCACCCAUGUUCGAGGGUCUGAGUACAGAUCCAA | 23.6 | 123 | – | –
UGAUCUAUGUAGAAGGCCCAUAUCUAUAUUUAGGGAGGAUAUACAUGAGGAUCACCCAUGUAUAGAGCUGGUGGACUGGUCAGC | 30.7 | 88.6 | – | –
UGUAUUAACGGAGGAUAUCGAUAUCAAACAUGAGGAUCACCCAUGUUGAGGAUCACCCAUGUCCAUGAGAAGGCCGGCGUACUU | – | – | 36.2 | 29.4
CGCAUACUAGGAUAUACAUGAGGAUCACCCAUGUCGCCGGGCCCACUCAUACUAAAACGUAGAAGGAGUUUGCC | 18.5 | 18.8 | – | –
AUACUCGUUGUGAGGAUAUCGUUUUCGUCACGGAUCGAGAAGGCACAUGAGGAUCACCCAUGUUUGACGUGAAU | 17.1 | 44.3 | – | –
AAAAUAAGGCGAGGAUAUCGACAGCAUGUGUGACGAGAAGGCGCGAUAGGUGGGUUCCUUGACAUGAGGAUCACCCAUGUAGAA | 65.7 | 114 | – | –
AGUUGCAAACACAACAUGAGGAUCACCCAUGUACUCUCGUGUAAGGAUAUACAUUCGUAUGGAAAGUAGAAGGUACUAAUUAUG | – | – | 27.3 | 32.1
CGCGUAUGAGGAUAUGCAUAAAAGGGUGCACUGAGUCUGUGACAUGAGGAUCACCCAUGUAGAAGGCGUGCGCA | 26.7 | 73.2 | – | –
